The sample as a whole holds a higher share of hits than the screen did.
A1 apoptosis 2 = A1 inhibition read as caspase activation | caspase activation, % (no concentration beside the values) | MEF A1-2A-BIM cells, caspase-Glo luminescence, 3 h; percent of clofoctol response, DMSO zero | 24,000 tested, under 10 active | AID 2465; in the data active = caspase activation above about 5.9%; inconclusive = no clear call, values can overlap the other calls; inactive = below about 2.2%
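Evaluation: Caspase-3/7 activity from luminescence increase | Assay system: A1-2A-BIM mouse embryonic fibroblasts | Quantity: 2500 MEF cells/well | Medium: RPMI-1640 plus 10% FBS | Detection: Caspase-Glo 3/7 luminescence, 1 h at room temperature | Dosing: 50 nL compound per well, pinned | Timing: Cells settled overnight, compound exposure 3 h at 37 °C, 5% CO2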
INS-1E ATP HTS = INS-1E beta cell protection from cytokine death. INS-1E cytokine-induced death, ATP luminescence, 48 h; normalised: neutral wells 0, positive control 100. protection from cytokine-induced ATP loss, % at 10 µM. hit rate 0.1% among 20,000. AID 488910;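 active = mean replicate protection from cytokine-induced ATP loss at least 50% and at least 75% of replicates each reaching 50%; inconclusive = meets only one of the two criteria, mean or replicate share; inactive = fails both the mean and replicate share criteria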
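Material: INS-1E rat cells; Quantity: 8000 cells/well; Buffer or medium: phenol-red-free RPMI with 5% fetal bovine serum; Probe or stimulus: cytokine cocktail of IFN-γ, TNF-α and IL-1β; Compound dosing: single test concentration per compound, delivered by pin transfer; Incubation: 48 h co-treatment, 10 min post-lysis read; Signal: CellTiter-Glo luminescence.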
T cruzi HTS = blocks T. cruzi growth inside host cells; activity score (inhibition), % at 5.01 µM; AID 651903; intracellular Trypanosoma cruzi in host cells, plate reader; hit rate 4.9% among 22,000; in the data active = activity score above about 55%; inconclusive = no clear call, values can overlap the other calls;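 also: parasites and compound incubated about four days before reading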
Hits are given with their value; i = inactive; ? = inconclusive; nt = no result given.

SMILES | A1 apoptosis 2 | INS-1E ATP HTS | T cruzi HTS
C[C@H](CO)N1C[C@H](C)[C@H](CN(C)C(=O)NC2CCCCC2)Oc2c(NC(=O)Nc3cccc4ccccc34)cccc2C1=O | i | i | 63
C[C@@H]1CCCCO[C@H](CN(C)C(=O)Nc2ccc(C(F)(F)F)cc2)[C@@H](C)CN([C@H](C)CO)C(=O)c2cc(NC(=O)c3ccccc3)ccc2O1 | nt | i | 59
COc1ccc(CN(C)C[C@H]2Oc3ccc(NC(=O)Nc4cccc5ccccc45)cc3CC(=O)N([C@@H](C)CO)C[C@@H]2C)cc1 | i | nt | nt
COc1ccc(C#Cc2ccc3c(c2)[C@]2(C(=O)N3)[C@H](C(=O)NC[C@H](O)c3ccccc3)[C@H]3C(=O)O[C@H](c4ccccc4)[C@H](c4ccccc4)N3[C@@H]2c2ccc(OCCO)cc2)cc1 | i | nt | nt
O=C(CCCCCC(=O)N/N=C/c1ccccc1O)NO | i | nt | nt
COc1ccc(NC(=O)N(C)C[C@@H]2Oc3c(NC(=O)Nc4ccc(C(F)(F)F)cc4)cccc3C(=O)N([C@H](C)CO)C[C@H]2C)cc1 | i | i | 60
O=C(NO)c1ccc(C(=O)N/N=C/c2ccc(OCCO)cc2)cc1 | nt | i | i
O=C(N/N=C/c1cn(S(=O)(=O)c2ccccc2)c2ccccc12)c1ccccn1 | i | i | i
C[C@@H]1CN([C@H](C)CO)C(=O)c2cccc(NC(=O)Nc3ccc(C(F)(F)F)cc3)c2O[C@@H]1CN(C)CC1CCCCC1 | nt | i | i
C[C@@H]1CN([C@@H](C)CO)C(=O)c2cccc(NC(=O)c3nc4ccccc4s3)c2O[C@@H]1CN(C)S(=O)(=O)c1ccc(Cl)cc1 | i | i | i
C[C@@H]1CN([C@@H](C)CO)C(=O)c2cc(NS(=O)(=O)c3ccccc3)ccc2O[C@@H]1CN(C)Cc1ccc(-c2ccccc2)cc1 | nt | i | i
CC(=O)N1Cc2ccccc2C[C@@]2(N=C(c3ccc(OCCCO)cc3)O[C@H]2c2ccccc2)C1=O | i | nt | nt
C[C@H]1CN([C@@H](C)CO)C(=O)Cc2cc(NS(=O)(=O)c3cccs3)ccc2O[C@@H]1CN(C)S(=O)(=O)c1ccccc1 | i | i | i
CC(C)=CCC[C@H](C)C/C=N/NC(=O)CCCCC(=O)NO | i | i | i
C[C@@H]1CCCCO[C@@H](CN(C)C(=O)Nc2ccc(F)cc2)[C@@H](C)CN([C@H](C)CO)C(=O)c2cc(NC(=O)Nc3ccc(C(F)(F)F)cc3)ccc2O1 | nt | i | 64
C[C@H](CO)N1C[C@H](C)[C@H](CN(C)C(=O)Nc2ccc(F)cc2)Oc2c(NC(=O)Nc3cccc4ccccc34)cccc2C1=O | i | i | 71
C[C@H]1CN([C@@H](C)CO)C(=O)c2cccc(NC(=O)Nc3ccc(C(F)(F)F)cc3)c2O[C@@H]1CN(C)C(=O)Nc1ccc(F)cc1 | i | i | i
C[C@H](CO)N1C[C@H](C)[C@H](CN(C)S(=O)(=O)c2cccs2)Oc2ccc(NC(=O)Nc3ccc(C(F)(F)F)cc3)cc2CC1=O | i | i | i
C[C@H]1CN([C@@H](C)CO)C(=O)c2cc(NC(=O)NC3CCCCC3)ccc2O[C@H]1CN(C)Cc1ccc2c(c1)OCO2 | i | i | 58.4
Cc1ccc(S(=O)(=O)Nc2ccc3c(c2)C(=O)N([C@@H](C)CO)C[C@@H](C)[C@H](CN(C)Cc2ccc(-c4ccccc4)cc2)O3)cc1 | nt | i | ?
COC(=O)C(CC#Cc1ccc2c(c1)[C@]1(C(=O)N2)[C@H](c2ccc(O)cc2)N2[C@H](c3ccccc3)[C@H](c3ccccc3)OC(=O)[C@H]2[C@@H]1C(=O)O)C(=O)OC | i | nt | nt
O=C(CCCCCCC(=O)Nc1ccccc1O)N/N=C/c1ccc2c(c1)OCCO2 | nt | i | i
COc1ccc(S(=O)(=O)N(C)C[C@H]2Oc3c(NC(=O)Nc4ccc(C(F)(F)F)cc4)cccc3C(=O)N([C@@H](C)CO)C[C@@H]2C)cc1 | i | i | 70
C[C@H](CO)N1C[C@H](C)[C@@H](CN(C)C(=O)Nc2ccc(F)cc2)Oc2c(NC(=O)Nc3ccc(C(F)(F)F)cc3)cccc2C1=O | i | i | i
C[C@H](CO)N1C[C@H](C)[C@@H](CN(C)C(=O)Nc2ccc(C(F)(F)F)cc2)Oc2c(NC(=O)Nc3cccc4ccccc34)cccc2C1=O | i | i | i
SMILES | A1 apoptosis 2 | INS-1E ATP HTS | T cruzi HTS
C[C@@H]1CN([C@H](C)CO)C(=O)c2cccc(NC(=O)Nc3cccc4ccccc34)c2O[C@@H]1CN(C)C(=O)Nc1ccc(C(F)(F)F)cc1 | i | i | 65
O=C(O)CNS(=O)(=O)c1ccccc1 | i | nt | nt
C[C@@H]1CN([C@H](C)CO)C(=O)c2cc(NC(=O)Nc3ccc4c(c3)OCO4)ccc2O[C@@H]1CN(C)Cc1ccc(Oc2ccccc2)cc1 | nt | i | 62
Cc1ccsc1/C=N/NC(=O)CCCCCC(=O)O | i | i | i
C[C@@H]1CN([C@H](C)CO)C(=O)Cc2cc(NS(=O)(=O)c3cccs3)ccc2O[C@@H]1CN(C)Cc1ccc(C(=O)Nc2ccccc2N)cc1 | i | i | i
C[C@H](CO)N1C[C@H](C)[C@H](CN(C)Cc2ccc(Oc3ccccc3)cc2)Oc2c(NC(=O)c3ccc(-c4nccs4)cc3)cccc2C1=O | nt | i | 86
O=C(NO)c1cccc(C(=O)N/N=C/c2ccc3c(c2)OCCO3)c1 | nt | i | i
COC(=O)CCCCCCC(=O)N/N=C/c1ccc(C#N)cc1 | nt | i | i
C[C@@H](O)[C@@H](O)[C@@H](O)C/C=N/NC(=O)c1cccc(C(=O)NO)c1 | i | i | i
C[C@H](CO)N1C[C@H](C)[C@H](CN(C)S(=O)(=O)c2ccc(Cl)cc2)Oc2c(NC(=O)c3nc4ccccc4s3)cccc2C1=O | i | i | 71.1
COc1ccc(S(=O)(=O)N(C)C[C@H]2Oc3c(NC(=O)c4nc5ccccc5s4)cccc3C(=O)N([C@@H](C)CO)C[C@H]2C)cc1 | nt | i | i
Cc1ccc(S(=O)(=O)Nc2ccc3c(c2)CC(=O)N([C@@H](C)CO)C[C@H](C)[C@H](CN(C)Cc2ccc(Cl)c(Cl)c2)O3)cc1 | nt | i | i
O=C(NN=C1CCCCCC1)c1ccccn1 | i | i | i
CCCCN(CCCC)c1ccc(/C=N/NC(=O)c2ccccn2)cc1 | nt | i | i
COC(=O)CCCCCCC(=O)NN=C1CCCCCC1 | i | i | i
Cc1ccc(S(=O)(=O)Nc2ccc3c(c2)C(=O)N([C@@H](C)CO)C[C@H](C)[C@@H](CN(C)Cc2ccc(-c4ccccc4)cc2)O3)cc1 | i | i | 78
C[C@H]1CN([C@@H](C)CO)C(=O)c2cccc(NC(=O)Nc3cccc4ccccc34)c2O[C@@H]1CN(C)C(=O)Nc1ccc(F)cc1 | i | i | i
COC(=O)CCCCCCC(=O)N/N=C/[C@@H](O)[C@H](O)[C@H](O)CO | nt | i | i
Cc1ccc(S(=O)(=O)Nc2ccc3c(c2)C(=O)N([C@H](C)CO)C[C@H](C)[C@H](CN(C)Cc2ccc(C(F)(F)F)cc2)O3)cc1 | i | i | 69
Cc1noc(C)c1S(=O)(=O)Nc1ccc2c(c1)CC(=O)N([C@@H](C)CO)C[C@@H](C)[C@@H](CN(C)Cc1ccc(Oc3ccccc3)cc1)O2 | i | i | 60

Source: PubChem
